Measured values published in PubChem BioAssay AID1040 (The Scripps Research Institute Molecular Screening Center, 2008).
“And” between values parts separate entries of the source, which are not always exact repeats. Identical values can stand only once. Screen size: about 200,000 compounds; about 2,000 (1%) were called active. The sample holds actives, similar compounds and a random draw of the others, so the mix is not that of the screen. Unmarked numbers belong to inactive results.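 The calls were made as follows: active = inhibition above the campaign mean inhibition of all tested compounds plus 3 SD (cut at about 20% in these data); inactive = the rest.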

Target: Neuropeptide Y receptor type 1 (Homo sapiens) (UniProt P25929)
Sequence (P25929 whole entry, looked up): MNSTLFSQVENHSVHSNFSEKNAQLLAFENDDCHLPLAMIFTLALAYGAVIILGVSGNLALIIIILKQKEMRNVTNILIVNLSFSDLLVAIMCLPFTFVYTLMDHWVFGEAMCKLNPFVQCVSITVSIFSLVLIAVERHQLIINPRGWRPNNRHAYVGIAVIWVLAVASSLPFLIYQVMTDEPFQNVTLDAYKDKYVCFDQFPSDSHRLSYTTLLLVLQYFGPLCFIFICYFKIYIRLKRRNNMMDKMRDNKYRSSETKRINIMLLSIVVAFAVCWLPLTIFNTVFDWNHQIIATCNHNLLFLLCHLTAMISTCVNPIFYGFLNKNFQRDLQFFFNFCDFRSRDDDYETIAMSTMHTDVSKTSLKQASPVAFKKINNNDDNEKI
Assay: blockers of human neuropeptide Y Y1 receptor – cell-based, primary screen (AID 1040);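 also: 0% = DMSO wells given NPY plus isoproterenol and 100% = isoproterenol alone without NPY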
Details: HEK293-CNG Y1 cells, membrane potential fluorescence; at 3.6 µM; stronger effect = higher value; NPY at EC95, then isoproterenol
In short: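 System: HEK293 cells with Y1 receptor plus CNG channel / Probe or stimulus: NPY 25 nM then isoproterenol 1 µM plus Ro 20-1724 25 µM / Compound: one concentration, 3.6 µM, in 0.4% DMSO / Schedule: compound incubation 1 h at room temperature, readout 45 min post-stimulation / Measured by: membrane potential fluorescence / Read-out: % inhibition of NPY effect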

| SMILES | inhibition |
| --- | --- |
| CCc1ccc(CNC(=O)C2CCCN(c3nc4ccccc4o3)C2)cc1 (stereo not given) | 26.4% (active) |
| COc1ccc(Sc2nc(-c3ccccc3)ncc2OC)cc1 | 3.64% |
| CCn1ccnc1CN1CCCC(C(=O)c2ccc3c4c(cccc24)CC3)C1 (stereo not given) | 3.36% |
| O=C(NNC1=C(C(=O)C(F)(F)F)CCC1)c1ccncc1 | 0.61% |
| Cc1ccc(S(=O)(=O)N2CCOCC2)cc1C(=O)NC(=S)N(Cc1ccccc1)C(C)C | 1.17% |
| Cc1cccc2cc(CN(Cc3cccs3)C(c3nnnn3C3CCCC3)C(C)C)c(=O)[nH]c12 (stereo not given) | 14.5% |
| CCCOc1ccc(N/C=C/C(=O)C(C)(C)C)cc1 | -0.02% |
| Cc1ccc(-n2nc3c(c2NC(=O)CCC2CCCCC2)CS(=O)C3)cc1 (stereo not given) | 8.28% |
| Cc1nn(Cc2ccccc2)c(C)c1C(=O)NCCN1C(=O)S/C(=C\c2ccc(F)cc2)C1=O | -0.53% |
| CC1CCCN(CCOCCOc2ccccc2-c2ccccc2)C1 (stereo not given) | 12.5% |
| CCS(=O)(=O)n1nc(-c2ccc(OC)cc2)nc1SC | 3.74% |
| CC1CC1C(=O)OCC(=O)c1c(N)n(C)c(=O)n(C)c1=O (stereo not given) | 0.59% |
| CCOc1ccc(CCNC(=O)C2=C(C)C(=O)OC23CCC(C)CC3)cc1OCC (stereo not given) | 8.46% |
| COc1ccc(-n2cnc3cc(NCc4ccco4)ccc32)cc1 | -4.2% |
| COC(=O)Cc1ccc(N(Cc2ccccc2F)S(=O)(=O)c2ccc(Br)cc2)cc1 | 18.1% |
| Cc1ccc2c(c1)C1CN(C)CCC1N2C(=S)Nc1ccc(Cl)cc1Cl (stereo not given) | 0.03% |
| Cc1cccc(OCC(=O)Nc2ccccc2F)c1 | 5.47% |
| O=C(O)/C=C/c1cn(Cc2ccccc2)nc1-c1cccs1 | 20.8% (active) |
| O=C(OCc1cc(Cl)ccc1OC(F)F)c1cccnc1 | -0.25% |
| N#Cc1cnn2cc(CCN3CCOCC3)c(-c3ccc(F)cc3)nc12 | -1.23% |
| CC(=O)N(CC1CCCO1)C1(C(=O)NC2CCCC2)CCCCC1 (stereo not given) | 1.44% |
| Cc1c(/C=N\NC(=O)c2cc3ccccc3o2)c2ccccc2n1C | 8.68% |
| OC(COCCC12CC3CC(CC(C3)C1)C2)CN1CCCCC1 (stereo not given) | 26.9% (active) |

| SMILES | inhibition |
| --- | --- |
| CCOCCCNCc1cc(Br)ccc1OCC | 11.8% |
| COc1ccc(C2Nc3ccccc3C(=O)N2Cc2ccccc2)cc1Cn1nnc2ccccc21 (stereo not given) | 27.9% (active) |
| O=C(Nc1ccccc1Cl)/C(Cl)=C(\Cl)S(=O)c1ccccc1 (stereo not given) | 27.5% (active) |
| O=C(CC1NCCNC1=O)Nc1cc(Cl)cc(Cl)c1 (stereo not given) | 0.62% |
| CCCn1nc(C(=O)N2CCCc3ccccc32)c2ccccc2c1=O | 3.23% |
| COc1ccc(C(=O)O/N=C(\N)Cc2ccc(Cl)cc2Cl)cc1OC | -3.58% |
| COc1cccc(OC)c1C(=O)NC(=S)Nc1ccc(N2CCOCC2)c(Cl)c1 | 9.33% |
| COc1ccc(-c2nnc(SCC(=O)c3ccc4c(c3)OCCO4)o2)cc1 | -4.74% |
| CC(Oc1ccccc1F)C(=O)NN (stereo not given) | 2.86% |
| O=C(NCC1CCCO1)c1ccc2ccccc2n1 (stereo not given) | 2.64% |
| O=C(Nc1cccc(F)c1)c1ccc(S(=O)(=O)N2CCCC2)cc1 | -0.82% |
| Cc1ccc(C(=O)C[n+]2cc(-c3ccccc3)n3c2CCCCC3)cc1 | 30.8% (active) and 55.8% (active) |
| Cc1ccc2nc(-c3ccc(NC(=O)CN(C)S(=O)(=O)c4ccccc4)cc3)sc2c1 | -3.73% |
| CCCCc1c(O)nc2n(c1=O)CCS2 | 20.6% (active) |
| COc1ccc(C)cc1-n1nnnc1SCc1nc2ccccc2c(=O)[nH]1 | -0.32% |
| Cc1nnc(SCC(=O)N2c3ccccc3C(C)(c3ccc(Cl)cc3)CC2(C)C)s1 (stereo not given) | 16.7% |
| CCc1ccc(OCC(=O)OCC(=O)c2c(N)n(C)c(=O)n(C)c2=O)cc1 | -0.61% |
| O=C(CC1SCCNC1=O)Nc1ccc(Cl)cc1 (stereo not given) | 6.74% |
| CCOC(=O)c1cnn(Cc2ccccc2Cl)c1N | -2.37% |
| CSCC[C@H](NC(=O)OC(C)(C)C)C(=O)N/N=C/c1cc2ccc(C)cc2nc1Cl | -2.75% |
| O=C(NCCCN1CCOCC1)c1ccccc1NS(=O)(=O)c1ccc(F)cc1 | 5.43% |
| Cc1c(NC(=S)NC(=O)CCc2ccccc2)c(=O)n(-c2ccccc2)n1C | 4.67% |
| Cc1ccc(N2C(=O)C3N=NN(CC(=O)N4N=C(c5cccc6ccccc56)CC4c4ccccc4)C3C2=O)cc1 (stereo not given) | 20.5% (active) |

| SMILES | inhibition |
| --- | --- |
| CCCCCCCCn1c2c(c(=N)c3c1CCC3)CCCC2 | 81.5% (active) |
| O=C(c1cccc(S(=O)(=O)Nc2ccccc2Cl)c1)N1CCN(C(=O)c2ccco2)CC1 | -2.11% |
| COc1ccc(Cc2nnc(N/N=C/c3ccccc3O)[nH]c2=O)cc1OC | 7.54% |
| O=C(CCCNS(=O)(=O)c1cccc2nsnc12)NCCN1CCN(c2ccccc2F)CC1 | 1.63% |
| Cc1c(CN2CCCC(C(=O)c3cccc(Cl)c3)C2)c(=O)n(-c2ccccc2)n1C (stereo not given) | -2.25% |
| Cc1ccc(OCCCn2c(=O)oc3ccccc32)cc1 | 8.49% |
| CC(C[N+](C)(C)C)OC(N)=O (stereo not given) | -2.3% |
| CCN1CCN(C(C(=O)NC2CCCC2)c2cc3c(cc2[N+](=O)[O-])OCO3)CC1 (stereo not given) | -0.35% |
| CC(Nc1nc(N2CCN(CCO)CC2)nc2ccccc12)c1ccccc1 (stereo not given) | 22.2% (active) |
| Cc1ccc2nc(-c3ccncc3)cc(C(=O)Nc3ccc4c(c3)OCCO4)c2c1 | 4.85% |
| CCO[C@H]1OC(C(=O)O)=C[C@@H](C2CCCCC2)[C@@H]1CCCO | -4.69% |
| CCOP(=O)(OCC)C(Nc1cccc(C)c1)c1ccc(F)cc1 (stereo not given) | 6.17% |
| O=C(CN1C2=NCCN2c2ccccc21)c1cccs1 | 3.06% |
| O=C(COC(=O)C1CC2C=CC1C2)Nc1ccccc1 (stereo not given) | -2.39% |
| CO/N=C/c1cn(-c2ccc(Cl)cc2)nn1 | -3.05% |
| O=C(NC(=S)Nc1cccc(-c2ccc(CO)o2)c1)c1cccs1 | 4.06% |
| O=C(CN1C(=O)/C(=C\c2ccc(C(F)(F)F)cc2)Sc2ccccc21)NCc1ccco1 | 10.7% |
| Cc1cc(Oc2ccc(Cl)cc2)nc(SCC(=O)c2ccccc2)n1 | 44.4% (active) |
| Cc1ccccc1-c1n[nH]c(=S)n1C | 1.64% |
| Cc1ccc(-n2c(SCC(=O)Nc3ncc(Cl)cc3Cl)nc3ccccc32)cc1 | -2.49% |
| CN(C)CCSc1nc(N)c2c3c(sc2n1)COC(C)(C)C3 | 1.6% |
| COc1ccccc1C1C2=C(COC2=O)Nc2cc3c(cc21)OCO3 (stereo not given) | 36.2% (active) |
| COC(=O)c1ccc(CSc2ccccc2C)o1 | -3.04% |

| SMILES | inhibition |
| --- | --- |
| COc1ccc2c(c1)C(C)=CC(C)(C)N2C(=O)CNCc1ccc2c(c1)OCO2 | 27.3% (active) |
| Nc1nonc1-c1nc2ccccc2n1Cc1ccc(F)cc1 | 33.9% (active) |
| CC(=O)N(CCCN(C)C)c1nc2ccc(C)cc2s1 | -0.43% |
| O=C(CSc1nnnn1-c1ccc2c(c1)CCC2)Nc1ccc2c(c1)OCCO2 | 6.81% |
| COc1ccc(-c2[nH]ncc2/C=N/NC(=O)c2cc(Br)ccc2O)c(OC)c1 | 4.29% |
| O=C(CC1CCCCC1)NCc1ccc(F)cc1 | -0.26% |
| C=CCSc1nc2c(c(=O)[nH]1)C(C(C)C)C(C#N)=C(N)O2 (stereo not given) | 77.2% (active) |
| CCOc1ccc(S(=O)(=O)NCCSc2ccccc2)cc1 | 28.4% (active) |
| O=C(COc1nc2ccccc2nc1N1CCOCC1)NCC(F)(F)F | 3.34% |
| CCCOC(=O)c1[nH]c2c(c1C)C(=O)CC(c1cccs1)C2 (stereo not given) | 33.9% (active) |
| CCOc1ccccc1Nc1ccc(C(=O)O)cc1[N+](=O)[O-] | 3.86% |
| Nc1nonc1-c1nc2ccccc2n1CCC(=O)O | 2.11% |
| O=C(Nc1ccc2ccccc2c1)/C(=C/c1cccc(Br)c1)NC(=O)c1ccco1 | 7.08% |
| COc1ccccc1CNC(=O)C1CCN(c2nc3ccccc3o2)CC1 | -3.62% |
| COc1ccc(C2Nc3ccccc3C(=O)N2c2ccc(F)cc2)cc1Cn1nnc2ccccc21 (stereo not given) | -0.97% |
| CC(=O)Nc1cccc(-c2nc3ccccc3s2)c1C | 3.27% |
| O=C(Nc1ccc(NC(=O)c2ccco2)c(Cl)c1)c1cccc([N+](=O)[O-])c1 | 0.59% |
| Cc1ccc(OCC(=O)Nn2cnc3ccccc32)cc1 | 8.06% |
| CCC(=O)Nc1cccc(NC(=O)CSc2nnnn2C2CCCC2)c1 | 3.57% |
| Cc1cccc(NC(=S)Nc2ccc(Br)cc2)c1 | 3.74% |
| C/C(=N\Nc1ncc(Cl)cc1Cl)c1cccs1 | 4.59% |
